Calls of active or inactive are those of the source. The rule behind the calls is not given here.
Assays:
MDA-MB-231 = assay: Cytotoxicity against human MDA-MB-231 cells after 48 hrs by MTT assay; type: functional, cell-based; conditions: MDA-MB-231, 48 h
Procedure, shortened: (§1)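 MTT viability screen for cytotoxicity across the breast cancer and normal kidney epithelial lines; IC50 reported in µM.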

MCF7 [1] = assay: Cytotoxicity against human MCF7 cells after 48 hrs by MTT assay; type: functional, cell-based; conditions: MCF7, 48 h; procedure, shortened: as §1
HEK293 = assay: Cytotoxicity against human HEK293 cells after 48 hrs by MTT assay; type: cell-based; conditions: HEK293, 48 h; procedure, shortened: as §1
Vero = assay: Cytotoxicity against African green monkey Vero cells after 48 hrs by MTT assay; type: cell-based; conditions: Chlorocebus sabaeus; procedure, shortened: as §1
MCF7 [2] = assay: Increase in p53 mRNA expression in human MCF7 cells at 2.5 to 7.5 uM by RT-PCR analysis; type: functional, cell-based
Procedure, shortened: (§2)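 p53 and MDM2 mRNA were measured by real-time quantitative PCR in vehicle- versus compound-treated MCF-7 or primary breast cancer cells. Data are the mean of three separate experiments with SEM, compared with control.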

MCF7 [3] = assay: Increase in MDM2 mRNA expression in human MCF7 cells at 2.5 to 7.5 uM by RT-PCR analysis; type: functional, cell-based; procedure, shortened: as §2
MCF7 [4] = assay: Increase in p53 protein expression in human MCF7 cells; type: functional, cell-based
MCF7 [5] = assay: Increase in MDM2 protein expression in human MCF7 cells; type: functional, cell-based
MCF7 [6] = assay: Increase in p53 […] in human MCF7 cells assessed as increase in p21 promoter activity after 18 hrs by luciferase reporter gene assay; type: functional, cell-based
MCF7 [7] = assay: Increase in p21 mRNA expression in human MCF7 cells at 5 to 7.5 uM by RT-PCR analysis; type: functional, cell-based
Procedure, shortened: (§3)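 Real-time quantitative PCR of p21, cyclin D1, A1, B1 and E1 mRNA in treated MCF-7 cells. Mean with SEM, n = 3, compared with control.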

MCF7 [8] = assay: Increase in p21 protein expression in human MCF7 cells at 7.5 uM by immunoblotting analysis relative to control; type: functional
Procedure, shortened: (§4)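 Western blot of cell-cycle regulatory proteins (p21, cyclin D1, phospho-Rb) in MCF-7 or primary breast cancer cells. Densitometric quantitation is given as fold change versus control; mean with SEM, n = 3.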

[9] = Increase in p21 protein expression in human primary breast adenocarcinoma cells at 7.5 uM by immunoblotting analysis relative to control; type: functional; procedure, shortened: as §4
MCF7 [10] = assay: Increase in p21 protein expression in human MCF7 cells assessed as reduction in cyclin D1 expression at 2.5 to 7.5 uM by immunoblotting analysis; type: functional, cell-based; procedure, shortened: as §4
Homo sapiens [11] = organism: Homo sapiens; assay: Increase in p21 protein expression in human primary breast adenocarcinoma cells assessed as reduction in cyclin D1 expression at 2.5 to 7.5 uM by immunoblotting analysis; type: functional; procedure, shortened: as §4
MCF7 [12] = assay: Increase in p21 protein expression in human MCF7 cells assessed as reduction in Rb phosphorylation at 2.5 to 7.5 uM by immunoblotting analysis; type: functional, cell-based; procedure, shortened: as §4
Homo sapiens [13] = organism: Homo sapiens; assay: Increase in p21 protein expression in human primary breast adenocarcinoma cells assessed as reduction in Rb phosphorylation at 2.5 to 7.5 uM by immunoblotting analysis; type: functional; procedure, shortened: as §4
MCF7 [14] = assay: Cell cycle arrest in human MCF7 cells assessed as accumulation at G1 phase at 7.5 uM after 48 hrs by propidium iodide staining-based flow cytometry (reference value: 60%); type: functional
Procedure, shortened: (§5)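 Cells were exposed to 7.5µM, then stained with propidium iodide and analysed by flow cytometry for the percentage of cells in each cell-cycle phase. Mean with SEM is from three independent experiments, compared with control.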

[15] = Cell cycle arrest in human primary breast adenocarcinoma cells assessed as accumulation at G1 phase at 7.5 uM after 48 hrs by propidium iodide staining-based flow cytometry (reference value: 60%); type: functional; procedure, shortened: as §5
MCF7 [16] = assay: Cell cycle arrest at G1/S phase in human MCF7 cells assessed as reduction in cyclin D1 mRNA expression at 2.5 to 7.5 uM after 48 hrs by RT-PCR analysis; type: functional, cell-based; procedure, shortened: as §3
MCF7 [17] = assay: Cell cycle arrest at G1/S phase in human MCF7 cells assessed as reduction in cyclin E1 mRNA expression at 2.5 to 7.5 uM after 48 hrs by RT-PCR analysis; type: functional, cell-based; procedure, shortened: as §3
MCF7 [18] = assay: Cell cycle arrest at G1/S phase in human MCF7 cells assessed as reduction in cyclin A1 mRNA expression at 2.5 to 7.5 uM after 48 hrs by RT-PCR analysis; type: functional, cell-based; procedure, shortened: as §3
MCF7 [19] = assay: Cell cycle arrest at G2/M phase in human MCF7 cells assessed as reduction in cyclin B1 mRNA expression at 2.5 to 7.5 uM after 48 hrs by RT-PCR analysis; type: functional, cell-based; procedure, shortened: as §3
MCF7 [20] = assay: Antitumor activity against human MCF7 cells xenografted in nude mouse assessed as reduction in tumor volume at 20 mg/kg, po administered for 14 days relative to vehicle-treated control; type: functional; parameters: scale not given: the % may be the effect or the level left
Procedure, shortened: (§6)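 MCF-7 xenograft tumors were induced in athymic nude mice and dosed at 20 mg/kg body weight/day for 14 days, alongside a vehicle-treated group. Tumor volume, average tumor size and body weight were tracked. Liver, lungs, spleen, uterus and kidney were examined histomorphologically against vehicle.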

MCF7 [21] = assay: Antitumor activity against human MCF7 cells xenografted in nude mouse assessed as reduction in tumor size at 20 mg/kg, po administered for 14 days relative to vehicle-treated control; type: functional; parameters: scale not given: the % may be the effect or the level left; procedure, shortened: as §6
Mus musculus [22] = assay: Toxicity in nude mouse xenografted with human MCF7 cells assessed as change in body weight at 20 mg/kg, po administered for 14 days relative to vehicle-treated control; type: organism-based; parameters: dose 20 mg/kg, route oral; conditions: in vivo, 336 h; procedure, shortened: as §6
Mus musculus [23] = assay: Toxicity in nude mouse xenografted with human MCF7 cells assessed as change in liver at 20 mg/kg, po administered for 14 days by histomorphology relative to vehicle-treated control; type: organism-based; parameters: dose 20 mg/kg, route oral; conditions: in vivo, 336 h; procedure, shortened: as §6
Mus musculus [24] = assay: Toxicity in nude mouse xenografted with human MCF7 cells assessed as change in lungs at 20 mg/kg, po administered for 14 days by histomorphology relative to vehicle-treated control; type: organism-based; parameters: dose 20 mg/kg, route oral; conditions: in vivo, 336 h; procedure, shortened: as §6
Mus musculus [25] = assay: Toxicity in nude mouse xenografted with human MCF7 cells assessed as change in spleen at 20 mg/kg, po administered for 14 days by histomorphology relative to vehicle-treated control; type: organism-based; parameters: dose 20 mg/kg, route oral; conditions: in vivo, 336 h; procedure, shortened: as §6
Mus musculus [26] = assay: Toxicity in nude mouse xenografted with human MCF7 cells assessed as change in uterus at 20 mg/kg, po administered for 14 days by histomorphology relative to vehicle-treated control; type: organism-based; parameters: dose 20 mg/kg, route oral; conditions: in vivo, 336 h; procedure, shortened: as §6
Mus musculus [27] = assay: Toxicity in nude mouse xenografted with human MCF7 cells assessed as change in kidney at 20 mg/kg, po administered for 14 days by histomorphology relative to vehicle-treated control; type: organism-based; parameters: dose 20 mg/kg, route oral; conditions: in vivo, 336 h; procedure, shortened: as §6
Mus musculus [28] = assay: Antitumor activity against human MCF7 cells xenografted in nude mouse assessed as increase in p21 protein expression at 20 mg/kg, po administered for 14 days by Western blotting analysis; type: functional, organism-based; parameters: dose 20 mg/kg
Mus musculus [29] = assay: Antitumor activity against human MCF7 cells xenografted in nude mouse assessed as reduction in cyclin D1 protein expression at 20 mg/kg, po administered for 14 days by Western blotting analysis; type: functional, organism-based; parameters: dose 20 mg/kg
Mus musculus [30] = assay: Antitumor activity against human MCF7 cells xenografted in nude mouse assessed as reduction in phosphorylated Rb level at 20 mg/kg, po administered for 14 days by Western blotting analysis; type: functional, organism-based; parameters: dose 20 mg/kg
Homo sapiens [31] = organism: Homo sapiens; assay: Increase in p53 mRNA expression in human primary breast adenocarcinoma cells at 2.5 to 7.5 uM by RT-PCR analysis; type: functional; procedure, shortened: as §2
Homo sapiens [32] = organism: Homo sapiens; assay: Increase in MDM2 mRNA expression in human primary breast adenocarcinoma cells at 2.5 to 7.5 uM by RT-PCR analysis; type: functional; procedure, shortened: as §2
Homo sapiens [33] = organism: Homo sapiens; assay: Increase in p53 protein expression in human primary breast adenocarcinoma cells; type: functional
Homo sapiens [34] = organism: Homo sapiens; assay: Increase in MDM2 protein expression in human primary breast adenocarcinoma cells; type: functional

O=C(c1ccc(OCCN2CCCC2)cc1)C1[C@H](c2ccccc2)[C@@H](c2ccccc2)NC12C(=O)Nc1ccccc12 (some centres undefined)
IC50 (MDA-MB-231): 16.8 µM
IC50 (MCF7 [1]): 23 µM
IC50 (HEK293): 25.3 µM
IC50 (Vero): 19.4 µM

O=C(c1ccc(OCCN2CCCCC2)cc1)C1[C@H](c2ccccc2)[C@@H](c2ccccc2)NC12C(=O)Nc1ccc(Cl)cc12 (some centres undefined)
IC50 (MDA-MB-231): 3.7 µM
IC50 (MCF7 [1]): 6.5 µM
IC50 (HEK293): > 50 µM
IC50 (Vero): > 50 µM
Activity (MCF7 [2]): Active
Activity (MCF7 [3]): Active
Activity (MCF7 [4]): Active
Activity (MCF7 [5]): Active
Activity (MCF7 [6]): Dose-dependent effect
Activity (MCF7 [7]): Active
Ratio (MCF7 [8]): 2.5
Ratio [9]: 2.5
Activity (MCF7 [10]): Active
Activity (Homo sapiens [11]): Active
Activity (MCF7 [12]): Active
Activity (Homo sapiens [13]): Active
Activity (MCF7 [14]): 90%
Activity [15]: 90%
Activity (MCF7 [16]): Active
Activity (MCF7 [17]): Active
Activity (MCF7 [18]): Active
Activity (MCF7 [19]): inactive
Activity (MCF7 [20]): 66%
Activity (MCF7 [21]): 66%
Activity (Mus musculus [22]): Non-toxic
Activity (Mus musculus [23]): Non-toxic
Activity (Mus musculus [24]): Non-toxic
Activity (Mus musculus [25]): Non-toxic
Activity (Mus musculus [26]): Non-toxic
Activity (Mus musculus [27]): Non-toxic
Activity (Mus musculus [28]): Active
Activity (Mus musculus [29]): Active
Activity (Mus musculus [30]): Active
Activity (Homo sapiens [31]): Active
Activity (Homo sapiens [32]): Active
Activity (Homo sapiens [33]): Active
Activity (Homo sapiens [34]): Active

CN(C)CCOc1ccc(C(=O)C2[C@H](c3ccccc3)[C@@H](c3ccccc3)NC23C(=O)Nc2ccc([N+](=O)[O-])cc23)cc1 (some centres undefined)
IC50 (MDA-MB-231): 17.8 µM
IC50 (MCF7 [1]): 17.2 µM
IC50 (HEK293): 24.2 µM
IC50 (Vero): 28.8 µM

COc1ccc([C@H]2C(C(=O)c3ccccc3)C3(N[C@@H]2c2ccccc2)C(=O)Nc2ccccc23)cc1 (some centres undefined)
IC50 (MDA-MB-231): 30.5 µM
IC50 (MCF7 [1]): 20.6 µM
IC50 (HEK293): > 50 µM
IC50 (Vero): 43.5 µM

O=C(c1ccc(OCCN2CCOCC2)cc1)C1[C@H](c2ccccc2)[C@@H](c2ccccc2)NC12C(=O)Nc1ccc([N+](=O)[O-])cc12 (some centres undefined)
IC50 (MDA-MB-231): > 50 µM
IC50 (MCF7 [1]): 24.7 µM
IC50 (HEK293): 45.4 µM
IC50 (Vero): > 50 µM

O=C(c1ccc(OCCN2CCCCC2)cc1)C1[C@H](c2ccccc2)[C@@H](c2ccccc2)NC12C(=O)Nc1ccccc12 (some centres undefined)
IC50 (MDA-MB-231): 28.2 µM
IC50 (MCF7 [1]): 13.9 µM
IC50 (HEK293): 30.8 µM
IC50 (Vero): 32.4 µM

CCN(CC)CCOc1ccc(C(=O)C2[C@H](c3ccccc3)[C@@H](c3ccccc3)NC23C(=O)Nc2ccccc23)cc1 (some centres undefined)
IC50 (MDA-MB-231): 14.5 µM
IC50 (MCF7 [1]): 13.4 µM
IC50 (HEK293): 23.2 µM
IC50 (Vero): 20.6 µM

O=C(c1ccc(OCCN2CCOCC2)cc1)C1[C@H](c2ccccc2)[C@@H](c2ccccc2)NC12C(=O)Nc1ccccc12 (some centres undefined)
IC50 (MDA-MB-231): > 50 µM
IC50 (MCF7 [1]): > 50 µM
IC50 (HEK293): > 50 µM
IC50 (Vero): > 50 µM

COc1ccc(C2=N[C@@H](c3ccc(Cl)cc3)[C@@H](c3ccc(Cl)cc3)N2C(=O)N2CCNC(=O)C2)c(OC(C)C)c1 [NUTLIN-3]
IC50 (MDA-MB-231): 23.5 µM
IC50 (MCF7 [1]): 11.6 µM
IC50 (HEK293): > 50 µM
IC50 (Vero): > 50 µM

From ChEMBL document CHEMBL3399923, “Design and synthesis of new bioisosteres of spirooxindoles (MI-63/219) as anti-breast cancer agents” (Bioorg Med Chem, 2015)
